Laboratory results reported in ChEMBL document CHEMBL4825680, “Structure-based discovery of potent and selective small-molecule inhibitors targeting signal transducer and activator of transcription 3 (STAT3)” (Eur J Med Chem, 2021).
Calls of active or inactive are those of the source. The calls are words filed in the database; no cut-off is given here.

Tests used:
[1] = tested on: MDA-MB-468; assay: Induction of apoptosis in human MDA-MB-468 cells assessed as increase in caspase-7 cleavage at 1 uM after 48 hrs by Western blot analysis; assay type: functional, cell-based
Method in brief: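 Cells were treated with vehicle (0.1% DMSO) or compound, then analysed by western blot of RIPA lysates (20–50 μg protein, SDS-PAGE, PVDF) for PARP and cleaved caspase-7, with β-actin as loading control. Three independent experiments.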

[2] = Antitumor activity against human MDA231-LM2-4175 cells xenografted in mouse assessed as tumor growth inhibition at 5 mg/kg, iv administered once daily for 20 days; assay type: functional; details: MDA231-LM2-4175, iv, 480 h, time 20 day, read-out: TGI
[3] = tested on: HCC70; assay: Effect on total STAT5 level in human HCC70 cells at 0.3 to 3 uM after 3 hrs by Western blotting analysis; assay type: functional, cell-based; details: dose 0.3-3 µM
Method in brief: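 Breast cancer cells were treated with vehicle (0.1% DMSO) or compound, then lysed in RIPA with PMSF and phosphatase inhibitors. 20–50 μg protein was run on 8 or 12% SDS-PAGE, blotted to PVDF, blocked in 5% BSA, probed with primary antibodies overnight at 4 °C, then HRP secondaries, with ECL detection.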

[4] = tested on: MDA-MB-468; assay: Induction of apoptosis in human MDA-MB-468 cells assessed as necrotic cells at 1 uM after 48 hrs by Annexin-V-FITC/propidium iodide staining based flow cytometric analysis (reference value: 0.240%); assay type: functional
[5] = biological target: T1, Signal transducer and activator of transcription 3 (Homo sapiens, UniProt P40763); assay: Inhibition of STAT3 in human MDA231-LM2-4175 cells assessed as downregulation of Bcl-xL expression at 0.3 to 3 uM after 24 hrs by western blot analysis; assay type: cell-based; details: dose 0.3-3 µM
T1 sequence (P40763 whole entry): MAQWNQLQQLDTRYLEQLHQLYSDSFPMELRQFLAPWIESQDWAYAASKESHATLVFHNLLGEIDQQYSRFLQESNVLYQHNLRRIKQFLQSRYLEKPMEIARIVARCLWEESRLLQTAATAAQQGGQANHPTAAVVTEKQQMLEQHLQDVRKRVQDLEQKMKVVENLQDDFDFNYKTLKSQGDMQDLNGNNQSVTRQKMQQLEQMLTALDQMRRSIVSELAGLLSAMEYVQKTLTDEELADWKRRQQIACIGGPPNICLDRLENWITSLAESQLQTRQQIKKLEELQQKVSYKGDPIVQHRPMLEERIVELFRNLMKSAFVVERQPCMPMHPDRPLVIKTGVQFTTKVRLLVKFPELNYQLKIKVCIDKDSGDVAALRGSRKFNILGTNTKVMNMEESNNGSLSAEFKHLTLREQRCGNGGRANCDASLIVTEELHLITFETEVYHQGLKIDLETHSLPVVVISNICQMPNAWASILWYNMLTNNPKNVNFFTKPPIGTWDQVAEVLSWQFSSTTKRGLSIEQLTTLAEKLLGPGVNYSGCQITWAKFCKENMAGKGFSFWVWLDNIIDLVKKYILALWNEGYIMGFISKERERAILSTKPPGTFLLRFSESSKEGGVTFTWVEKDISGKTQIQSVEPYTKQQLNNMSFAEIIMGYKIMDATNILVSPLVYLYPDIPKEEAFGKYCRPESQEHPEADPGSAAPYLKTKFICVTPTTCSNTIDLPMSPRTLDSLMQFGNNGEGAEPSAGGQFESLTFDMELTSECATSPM
Method in brief: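 TNBC cells given vehicle (0.1% DMSO) or graded compound levels for 24 h, lysed in RIPA with PMSF and phosphatase inhibitors. BCA-quantified lysate (20–50 µg) run on SDS-PAGE, transferred to PVDF, blocked in 5% BSA. Probed overnight at 4 °C for Bcl-xL, Mcl-1 and c-Myc, with β-actin. HRP secondary, ECL detection. Three independent experiments.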

[6] = Antitumor activity against human MDA231-LM2-4175 cells xenografted in mouse assessed as tumor growth inhibition at 15 mg/kg, iv administered once daily for 20 days; assay type: functional; details: MDA231-LM2-4175, iv, 480 h, time 20 day, read-out: TGI
[7] = Induction of apoptosis in human MDA231-LM2-4175 cells assessed as early apoptotic cells at 3 uM after 48 hrs by Annexin-V-FITC/propidium iodide staining based flow cytometric analysis (reference value: 2.49%); assay type: functional
[8] = tested on: MDA231-LM2-4175; assay: Antitumor activity against human MDA231-LM2-4175 cells xenografted in mouse assessed as reduction in Bcl-xL expression at 5 to 15 mg/kg, iv administered once daily for 20 days by Western blotting analysis; assay type: functional, organism-based; details: dose 5-15 mg/kg, time 20.0 day
[9] = biological target: T1, Signal transducer and activator of transcription 3; assay: Inhibition of HA-tagged STAT3 dimerization (unknown origin) expressed in HEK293T cells preincubated for 3 hrs followed by IL-3 stimulation by immunoprecipitation analysis; assay type: cell-based; details: dose 1-3 µM
[10] = biological target: T2, Signal transducer and activator of transcription 1-alpha/beta (Homo sapiens) (UniProt P42224); assay: Inhibition of STAT1 phosphorylation at Y701 residue in human MDA-MB-231 cells at 0.3 to 3 uM after 3 hrs by Western blotting analysis; assay type: cell-based; details: dose 0.3-3 µM
T2 sequence (whole entry): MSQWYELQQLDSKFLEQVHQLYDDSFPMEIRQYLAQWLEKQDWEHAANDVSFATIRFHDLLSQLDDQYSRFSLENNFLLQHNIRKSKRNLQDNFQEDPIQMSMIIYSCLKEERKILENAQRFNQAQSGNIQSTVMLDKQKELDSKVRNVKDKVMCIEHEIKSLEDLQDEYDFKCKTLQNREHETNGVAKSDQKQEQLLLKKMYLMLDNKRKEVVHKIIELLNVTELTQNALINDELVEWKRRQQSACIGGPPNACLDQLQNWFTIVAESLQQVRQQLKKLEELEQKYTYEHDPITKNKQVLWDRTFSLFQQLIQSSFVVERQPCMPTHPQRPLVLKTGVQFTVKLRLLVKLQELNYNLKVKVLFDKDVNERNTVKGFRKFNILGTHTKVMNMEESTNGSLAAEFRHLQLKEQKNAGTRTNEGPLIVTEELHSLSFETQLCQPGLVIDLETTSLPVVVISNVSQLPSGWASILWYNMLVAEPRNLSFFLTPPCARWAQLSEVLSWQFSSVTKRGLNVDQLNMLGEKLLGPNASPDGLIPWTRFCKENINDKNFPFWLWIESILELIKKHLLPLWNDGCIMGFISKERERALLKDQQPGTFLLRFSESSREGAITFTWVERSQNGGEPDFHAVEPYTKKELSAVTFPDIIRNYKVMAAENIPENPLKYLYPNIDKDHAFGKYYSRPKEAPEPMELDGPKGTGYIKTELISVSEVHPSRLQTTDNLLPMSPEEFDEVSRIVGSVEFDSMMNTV

[11] = Induction of apoptosis in human MDA231-LM2-4175 cells assessed as late apoptotic cells at 3 uM after 48 hrs by Annexin-V-FITC/propidium iodide staining based flow cytometric analysis (reference value: 2.60%); assay type: functional
[12] = tested on: Breast cancer cell line; assay: Antitumor activity against patient-derived breast cancer cells xenografted in NOD/SCID mouse assessed as reduction in pY705-STAT3 expression at 5 to 15 mg/kg, iv administered once daily for 20 days by Western blotting analysis; assay type: functional, organism-based; details: Homo sapiens, dose 5-15 mg/kg, time 20.0 day
[13] = Toxicity in NOD/SCID mouse xenografted with patient-derived breast cancer cells assessed as morphological change in spleen at 5 to 15 mg/kg, […] once daily for 20 days by HE staining based assay; assay type: organism-based; details: in vivo, iv, 480 h, dose 5-15 mg/kg, time 20 day
Method in brief: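 Female NOD-SCID mice implanted subcutaneously in the flank with about 2 mm³ TNBC PDX fragments. At about 100 mm³ tumour volume, randomised n=6/group: vehicle (PBS with 15% Cremophor EL), 5 or 15 mg/kg intraperitoneally daily. Killed at day 20; heart, liver, spleen, lung and kidney collected for morphological examination.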

[14] = Toxicity in mouse xenografted with human MDA-MB-231-4175 cells assessed as body weight loss at 5 to 15 mg/kg, […] once daily for 20 days; assay type: organism-based; details: in vivo, iv, dose 5-15 mg/kg, time 20 day
Method in brief: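 Female NOD-SCID mice aged 4–5 weeks, given 2×10^6–3×10^6 MDA-MB-231-4175 cells subcutaneously in the flank. At about 100 mm³ tumour volume, randomised n=6/group to vehicle (PBS with 15% Cremophor EL) or 5 or 15 mg/kg intraperitoneally daily for 20 days. Body weight tracked during treatment.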

[15] = Induction of apoptosis in human MDA231-LM2-4175 cells assessed as viable cells at 3 uM after 48 hrs by Annexin-V-FITC/propidium iodide staining based flow cytometric analysis (reference value: 94.4%); assay type: functional; details: read-out: Activity

SMILES: O=C(Cc1c(-c2ccccc2)nc2ccccn12)Nc1ccc2c(c1)S(=O)(=O)C=C2
- Activity [1]: Active
- inhibition in vivo at 5 mg/kg [2]: 20.1%
- Activity [3]: inactive
- Activity [4]: 1.54%
- inhibition [5]: Active
- inhibition in vivo at 15 mg/kg [6]: 40.2%
- Activity [7]: 9.5%
- Activity [8]: Active
- inhibition [9]: Dose-Dependent Effect
- inhibition [10]: inactive
- Activity [11]: 5.71%
- Activity [12]: Active
- Activity [13]: Non-Toxic
- Activity [14]: Non-Toxic
- viability at 3 µM [15]: 83.4%
